Columns and labels:
[1] = molecular target: T1, DNA topoisomerase 1 (Homo sapiens) (UniProt P11387); assay: Inhibition of human recombinant topoisomerase 1-mediated relaxation of supercoiled pBR322 DNA at 100 uM after 30 mins by agarose gel electrophoresis relative to control
T1 sequence (whole entry): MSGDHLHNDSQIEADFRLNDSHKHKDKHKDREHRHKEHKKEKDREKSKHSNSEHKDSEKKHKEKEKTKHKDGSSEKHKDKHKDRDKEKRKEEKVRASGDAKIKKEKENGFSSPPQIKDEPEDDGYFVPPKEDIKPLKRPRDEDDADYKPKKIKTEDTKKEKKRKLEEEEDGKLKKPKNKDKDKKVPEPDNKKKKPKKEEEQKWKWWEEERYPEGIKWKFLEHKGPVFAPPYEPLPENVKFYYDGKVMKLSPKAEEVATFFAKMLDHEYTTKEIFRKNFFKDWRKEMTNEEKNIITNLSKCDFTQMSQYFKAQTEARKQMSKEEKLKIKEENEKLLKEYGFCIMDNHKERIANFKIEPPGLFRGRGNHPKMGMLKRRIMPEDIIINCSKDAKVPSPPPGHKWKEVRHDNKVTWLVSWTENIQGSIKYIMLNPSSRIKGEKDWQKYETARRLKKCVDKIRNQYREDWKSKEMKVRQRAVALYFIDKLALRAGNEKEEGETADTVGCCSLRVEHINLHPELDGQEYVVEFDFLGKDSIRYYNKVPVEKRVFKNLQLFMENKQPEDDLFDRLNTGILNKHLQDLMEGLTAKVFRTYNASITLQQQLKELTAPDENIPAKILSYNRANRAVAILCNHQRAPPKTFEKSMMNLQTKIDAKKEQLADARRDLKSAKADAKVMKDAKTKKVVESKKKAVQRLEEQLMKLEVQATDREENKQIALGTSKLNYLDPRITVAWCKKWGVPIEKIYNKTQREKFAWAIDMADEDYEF
Procedure, shortened: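 Recombinant human topo I (0.4 units) with 100 ng supercoiled pBR322, 37 °C for 30 min in Tris-HCl pH 7.9, 150 mM NaCl, 0.1% BSA, 1 mM spermidine, 5% glycerol. Compounds came from 20 mM DMSO stocks, with matched DMSO in the enzyme-only control. Stopped with sarcosyl; 1% agarose/TAE gel, ethidium stain, UV densitometry. Camptothecin was the positive control.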

RPMI-8226 = assay: Growth inhibition of human RPMI8226 cells assessed as cell growth at 10^-5 M after 48 hrs by sulforhodamine B assay; type: functional; settings: RPMI-8226, 48 h, read-out: Activity
Procedure, shortened: (§1)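 NCI 60-cell-line primary one-dose screen. Cells were exposed to a single 10^-5 M concentration for 48 h. The end point was sulforhodamine B protein staining, read spectrophotometrically. Results are reported as percent growth of treated cells relative to untreated control cells.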

BT-549 = assay: Growth inhibition of human BT549 cells after 48 hrs by sulforhodamine B assay; type: functional; settings: BT-549, 48 h
Procedure, shortened: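 NCI 60-panel five-dose test at 10-fold dilutions, 10^-4 to 10^-8 M, with 48 h continuous exposure and SRB protein read-out. Percent growth derived from time-zero, untreated-control and treated absorbances. GI50 is the concentration where [(Ti-Tz)/(C-Tz)]×100 = 50. TGI is taken at Ti = Tz. LC50 is taken at [(Ti-Tz)/Tz]×100 = -50.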

PC-3 = assay: Growth inhibition of human PC3 cells after 48 hrs by sulforhodamine B assay; type: functional; settings: PC-3, 48 h
Procedure, shortened: (§2)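 NCI five-dose screen on the full 60-cell-line panel. Cells were given 10-fold dilutions from 10^-4 to 10^-8 M with continuous 48 h exposure, and growth was read by SRB staining. Percent growth was taken from time-zero, control and treated absorbances. GI50, TGI and LC50 were then derived, the GI50 being the concentration that gives a 50% lower net protein increase than control.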

NCI-H322M = assay: Growth inhibition of human NCI-H322M cells assessed as cell growth at 10^-5 M after 48 hrs by sulforhodamine B assay; type: functional; settings: read-out: Activity; procedure, shortened: as §1
HL-60(TB) [2] = assay: Growth inhibition of human HL-60(TB) cells after 48 hrs by sulforhodamine B assay; type: functional; settings: HL-60, 48 h; for CC50: read-out: LC50 (the source's name)
Procedure, shortened: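 NCI 60-panel five-dose screen: cells exposed continuously for 48 h to 10-fold dilutions from 10^-4 to 10^-8 M; SRB protein staining read spectrophotometrically. Percent growth from time-zero, untreated-control and treated absorbances; GI50 is the concentration giving 50% lower net protein increase than control.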

Malme-3M = assay: Growth inhibition of human MALME-3M cells assessed as cell growth at 10^-5 M after 48 hrs by sulforhodamine B assay; type: functional; settings: read-out: Activity
Procedure, shortened: (§3)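 NCI 60-cell-line primary screen. Single concentration of 10^-5 M, 48 h incubation. End point by sulforhodamine B protein staining read spectrophotometrically. Reported as percent growth of treated cells relative to untreated control cells.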

SK-MEL-2 = assay: Growth inhibition of human SK-MEL-2 cells assessed as cell growth at 10^-5 M after 48 hrs by sulforhodamine B assay; type: functional; settings: SK-MEL-2, 48 h, read-out: Activity; procedure, shortened: as §1
[3] = Octanol-phosphate buffer partition coefficient, log P of the compound after 5 hrs by shake-flask method; type: physicochemical
Procedure, shortened: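 Shake-flask method: 100 µL of 0.2 mg/mL stock diluted into 1.9 mL phosphate buffer pH 7.4 plus 2 mL mutually saturated n-octanol, protected from light. Vortexed 3 min, shaken 5 h at 25 °C. Both phases assayed by UV at 272 nm; log P = log([octanol]/[aqueous]), run in triplicate.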

CCRF-CEM = assay: Growth inhibition of human CCRF-CEM cells assessed as cell growth at 10^-5 M after 48 hrs by sulforhodamine B assay; type: functional; settings: read-out: Activity; procedure, shortened: as §3
[4] = Growth inhibition of human Hs 578T cells assessed as cell growth at 10^-5 M after 48 hrs by sulforhodamine B assay; type: functional; settings: read-out: Activity; procedure, shortened: as §3
A549 = assay: Growth inhibition of human A549/ATCC cells assessed as cell growth at 10^-5 M after 48 hrs by sulforhodamine B assay; type: functional; settings: A549, 48 h, read-out: Activity; procedure, shortened: as §3
OVCAR-5 = assay: Growth inhibition of human OVCAR5 cells after 48 hrs by sulforhodamine B assay; type: functional; settings: OVCAR-5, 48 h; procedure, shortened: as §2
MDA-MB-468 = assay: Growth inhibition of human MDA-MB-468 cells assessed as cell growth at 10^-5 M after 48 hrs by sulforhodamine B assay; type: functional; settings: MDA-MB-468, 48 h, read-out: Activity; procedure, shortened: as §1
HL-60(TB) [5] = assay: Growth inhibition of human HL-60(TB) cells assessed as cell growth at 10^-5 M after 48 hrs by sulforhodamine B assay; type: functional; settings: HL-60, 48 h, read-out: Activity
Procedure, shortened: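 NCI one-dose primary screen: compound added once at 10^-5 M, cultures incubated 48 h, end point by SRB protein-binding dye. Result given as percent growth of treated cells relative to untreated control cells, measured spectrophotometrically.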

SF-268 = assay: Growth inhibition of human SF268 cells assessed as cell growth at 10^-5 M after 48 hrs by sulforhodamine B assay; type: functional; settings: SF-268, 48 h, read-out: Activity; procedure, shortened: as §1

Row | SMILES | inhibition [1] | growth at 10 µM (RPMI-8226) | GI50 (BT-549) | LC50 (concentration giving 50% net cell kill) (BT-549) | TGI (BT-549) | GI50 (PC-3) | LC50 (PC-3) | TGI (PC-3) | growth at 10 µM (NCI-H322M) | GI50 (HL-60(TB) [2]) | TGI (HL-60(TB) [2]) | CC50 (HL-60(TB) [2]) | growth at 10 µM (Malme-3M) | growth at 10 µM (SK-MEL-2) | logP at 5 h [3] | growth at 10 µM (CCRF-CEM) | growth at 10 µM [4] | growth at 10 µM (A549) | GI50 (OVCAR-5) | LC50 (OVCAR-5) | other results
1 | O=C(CN1CCN(c2cc3c(cc2F)c(=O)c(C(=O)O)cn3C2CC2)CC1)Nc1ccc(C(=O)/C=C/c2ccccc2)cc1 | 57.2% | 2.45% | 3.56 µM | > 100 µM | > 100 µM | 3.16 µM | > 100 µM | > 100 µM | 73.7% | 9.44 µM | > 100 µM | > 100 µM | 51% | 53.7% | 1.29 | 15.2% | 51.9% | 4.12% | 5.35 µM | > 100 µM | TGI (OVCAR-5): > 100 µM; growth at 10 µM (MDA-MB-468): 33.8%; growth at 10 µM (HL-60(TB) [5]): 40.9%; growth at 10 µM (SF-268): 37%
2 | COc1cc(/C=C/C(=O)c2ccc(NC(=O)CN3CCN(c4cc5c(cc4F)c(=O)c(C(=O)O)cn5C4CC4)CC3)cc2)cc(OC)c1OC | 67.4% | -18.8% | 0.3 µM | 6.98 µM | 1.17 µM | 0.56 µM | > 100 µM | > 100 µM | -7.05% | 1.11 µM | > 100 µM | > 100 µM | 31.4% | 30% | 0.753 | -13.7% | 76.8% | -19.2% | 1.87 µM | > 100 µM | TGI (OVCAR-5): 7.36 µM; growth at 10 µM (MDA-MB-468): -1.82%; growth at 10 µM (HL-60(TB) [5]): -33.7%; growth at 10 µM (SF-268): -1.11%
